From ChEMBL document CHEMBL4014310, “Selective IKur Inhibitors for the Potential Treatment of Atrial Fibrillation: Optimization of the Phenyl Quinazoline Series Leading to Clinical Candidate 5-[5-Phenyl-4-(pyridin-2-ylmethylamino)quinazolin-2-yl]pyridine-3-sulfonamide” (J Med Chem, 2017)
pIC50: −log10 of the molar value. Calls of active or inactive are those of the source. The calls are words filed in the database; no cut-off is given here.

Assays:
Canis familiaris [1] = test: Antiarrhythmic activity in mongrel dog heart failure model assessed as reduction in pacing-induced total atrial fibrillation duration at 0.1 to 0.3 mg/kg, po; type: functional, organism-based; settings: Canis lupus familiaris
Summary of the method: (§1)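 Simultaneous atrio-ventricular pacing dog model of atrial arrhythmia. Compound was given orally at 0.1 or 0.3 mg/kg in 10% EtOH/40% propylene glycol/50% PEG 400. AF inducibility was scored as mean number of AF inductions and total AF duration, with QTc monitored and plasma concentration measured. n = 7 control, 5 (0.1 mg/kg) and 6 (0.3 mg/kg) dogs.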

[2] = Tmax in mouse at 2 mg/kg, iv or 5 mg/kg, po; type: ADME, organism-based; settings: in vivo
Summary of the method: (§2)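 Single-dose PK in mouse and rat (2 mg/kg iv, 5 mg/kg po), cynomolgus monkey (1 mg/kg iv and po) and dog (0.1 mg/kg iv, 1 mg/kg po). Dosing vehicle was 1:4:5 EtOH/propylene glycol/PEG400. Parameters reported: clearance, Vss, half-life, Cmax, Tmax, AUC and oral bioavailability.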

[3] = Protein binding in human plasma; type: ADME, cell-free; settings: read-out: PPB
[4] = Volume of distribution at steady state in mouse at 2 mg/kg, iv or 5 mg/kg, po; type: ADME, organism-based; settings: in vivo, read-out: Vdss; summary of the method: as §2
Oryctolagus cuniculus [5] = test: Antiatrial fibrillation activity in methoxamine-sensitised rabbit assessed as increase in atrial effective refractory period at 0.17 mg/kg, iv administered as 1 min infusion relative to control; type: functional
Summary of the method: (§3)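 Rabbit, iv infusion of compound in DMF (0.17 mg/mL) with a 0.17 mg/kg maintenance dose. AERP was normalized to DMF vehicle, with time counted from the start of the maintenance infusion. Tissues were collected after 30 min. n = 3 rabbits; means ± standard error.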

Oryctolagus cuniculus [6] = test: Effect on ventricle effective refractory period in methoxamine-sensitised rabbit at 3 mg/kg, iv administered as 10 to 30 mins infusion; type: ADME, organism-based; settings: in vivo
[7] = Cmax in cynomolgus monkey at 1 mg/kg, iv or 1 mg/kg, po; type: ADME, organism-based, Macaca fascicularis; settings: in vivo
Summary of the method: (§4)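 Single-dose PK study in mouse and rat (2 mg/kg iv, 5 mg/kg po), cynomolgus monkey (1 mg/kg iv and po) and dog (0.1 mg/kg iv, 1 mg/kg po). Dosing vehicle was 1:4:5 EtOH/propylene glycol/PEG400. Clearance, Vss, half-life, Cmax, Tmax, AUC (μM h) and oral %F were derived from plasma levels.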

[8] = Oral bioavailability in cynomolgus monkey at 1 mg/kg using crystalline form; type: ADME, organism-based, Macaca fascicularis; settings: in vivo
Summary of the method: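 Oral %F in cynomolgus monkey at 1 mg/kg po, with the compound given as a micronized crystalline suspension rather than the solution vehicle (iv reference dose 1 mg/kg).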

[9] = Tmax in rat at 2 mg/kg, iv or 5 mg/kg, po; type: ADME, organism-based; settings: in vivo; summary of the method: as §2
Rhesus monkey = test: Drug absorption in monkey famotidine model at 10 mg/kg; type: ADME, organism-based, Macaca mulatta; settings: in vivo
[10] = Half life in mouse at 2 mg/kg, iv or 5 mg/kg, po; type: ADME, organism-based; settings: in vivo; summary of the method: as §4
Oryctolagus cuniculus [11] = test: Antiatrial fibrillation activity in methoxamine-sensitised rabbit assessed as increase in atrial effective refractory period at 0.17 mg/kg, iv measured 30 mins post infusion relative to control; type: functional; summary of the method: as §3
[12] = Cmax in dog at 0.1 mg/kg, iv or 1 mg/kg, po; type: ADME, organism-based, Canis lupus familiaris; settings: in vivo; summary of the method: as §4
Oryctolagus cuniculus [13] = test: Antiatrial fibrillation activity in methoxamine-sensitised rabbit assessed as increase in atrial effective refractory period at 3 mg/kg, iv administered as 20 mins infusion relative to control; type: functional
Summary of the method: (§5)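 Rabbit, iv dosing at 1 or 3 mg/kg. AERP was measured at 10, 20 and 30 min time points as % prolongation, and plasma compound concentration was measured at the same time points and correlated with the AERP change.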

[14] = Tmax in cynomolgus monkey at 1 mg/kg, iv or 1 mg/kg, po; type: ADME, organism-based, Macaca fascicularis; settings: in vivo; summary of the method: as §2
[15] = Solubility of the compound in pH 1 to 8 solution using crystalline form; type: physicochemical
[16] = Oral bioavailability in cynomolgus monkey at 1 mg/kg; type: ADME, organism-based, Macaca fascicularis; settings: in vivo; summary of the method: as §4
Canis familiaris [17] = test: Effect on QTc interval in pacing-induced mongrel dog heart failure model at 0.1 to 0.3 mg/kg, po; type: organism-based, Canis lupus familiaris; settings: in vivo; summary of the method: as §1
[18] = Inhibition of IKs (unknown origin); parameters: species or system Homo sapiens
[19] = Inhibition of sodium channel (unknown origin); parameters: species or system Homo sapiens
[20] = Cmax in rat at 2 mg/kg, iv or 5 mg/kg, po; type: ADME, organism-based; settings: in vivo; summary of the method: as §4
[21] = Half life in dog at 0.1 mg/kg, iv or 1 mg/kg, po; type: ADME, organism-based, Canis lupus familiaris; settings: in vivo; summary of the method: as §4
[22] = Oral bioavailability in rat at 5 mg/kg using crystalline form; type: ADME, organism-based; settings: in vivo
Oryctolagus cuniculus [23] = test: Antiatrial fibrillation activity in methoxamine-sensitised rabbit assessed as increase in atrial effective refractory period at 3 mg/kg, iv administered as 30 mins infusion relative to control; type: functional; summary of the method: as §5
Plasma = test: Plasma concentration in pacing-induced mongrel dog heart failure model at 0.3 mg/kg, po; type: ADME, organism-based, Canis lupus familiaris; settings: in vivo
Summary of the method: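 Simultaneous atrio-ventricular pacing dog model used to measure AF inducibility. Dogs were dosed orally at 0.1 mg/kg (n = 5) or 0.3 mg/kg (n = 6) in 10% EtOH/40% propylene glycol/50% PEG 400, and plasma concentration was measured alongside AF inductions and QTc.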

Oryctolagus cuniculus [24] = test: Antiatrial fibrillation activity in methoxamine-sensitised rabbit assessed as increase in atrial effective refractory period at 1 mg/kg, iv administered as 20 mins infusion relative to control; type: functional; summary of the method: as §5
Oryctolagus cuniculus [25] = test: Antiatrial fibrillation activity in methoxamine-sensitised rabbit assessed as plasma concentration required to show increase in atrial effective refractory period at 0.17 mg/kg, iv measured 15 mins post infusion; type: functional, organism-based; summary of the method: as §3
[26] = Oral bioavailability in mouse at 5 mg/kg; type: ADME, organism-based; settings: in vivo; summary of the method: as §2
[27] = AUC in mouse at 2 mg/kg, iv or 5 mg/kg, po; type: ADME, organism-based; settings: in vivo; summary of the method: as §4
[28] = Half life in cynomolgus monkey at 1 mg/kg, iv or 1 mg/kg, po; type: ADME, organism-based, Macaca fascicularis; settings: in vivo; summary of the method: as §4
[29] = Oral bioavailability in rat at 5 mg/kg; type: ADME, organism-based; settings: in vivo; summary of the method: as §2
[30] = Clearance in mouse at 2 mg/kg, iv or 5 mg/kg, po; type: ADME, organism-based; settings: in vivo; summary of the method: as §4
Oryctolagus cuniculus [31] = test: Antiatrial fibrillation activity in methoxamine-sensitised rabbit assessed as increase in atrial effective refractory period at 0.17 mg/kg, iv administered as 15 mins infusion relative to control; type: functional; summary of the method: as §3
[32] = Plasma concentration in methoxamine-sensitised rabbit at 3 mg/kg, iv administered as 30 mins infusion; type: ADME, organism-based, Oryctolagus cuniculus
[33] = Clearance in dog at 0.1 mg/kg, iv or 1 mg/kg, po; type: ADME, organism-based, Canis lupus familiaris; settings: in vivo; summary of the method: as §4
Oryctolagus cuniculus [34] = test: Antiatrial fibrillation activity in methoxamine-sensitised rabbit assessed as increase in atrial effective refractory period at 3 mg/kg, iv administered as 10 mins infusion relative to control; type: functional; summary of the method: as §5
[35] = molecular target: Potassium voltage-gated channel subfamily A member 5 (Homo sapiens, UniProt P22460); test: Inhibition of recombinant human Kv1.5 expressed in mouse L929 cells by patch clamp assay; type: cell-based
Potassium voltage-gated channel subfamily A member 5, sequence (P22460 whole entry): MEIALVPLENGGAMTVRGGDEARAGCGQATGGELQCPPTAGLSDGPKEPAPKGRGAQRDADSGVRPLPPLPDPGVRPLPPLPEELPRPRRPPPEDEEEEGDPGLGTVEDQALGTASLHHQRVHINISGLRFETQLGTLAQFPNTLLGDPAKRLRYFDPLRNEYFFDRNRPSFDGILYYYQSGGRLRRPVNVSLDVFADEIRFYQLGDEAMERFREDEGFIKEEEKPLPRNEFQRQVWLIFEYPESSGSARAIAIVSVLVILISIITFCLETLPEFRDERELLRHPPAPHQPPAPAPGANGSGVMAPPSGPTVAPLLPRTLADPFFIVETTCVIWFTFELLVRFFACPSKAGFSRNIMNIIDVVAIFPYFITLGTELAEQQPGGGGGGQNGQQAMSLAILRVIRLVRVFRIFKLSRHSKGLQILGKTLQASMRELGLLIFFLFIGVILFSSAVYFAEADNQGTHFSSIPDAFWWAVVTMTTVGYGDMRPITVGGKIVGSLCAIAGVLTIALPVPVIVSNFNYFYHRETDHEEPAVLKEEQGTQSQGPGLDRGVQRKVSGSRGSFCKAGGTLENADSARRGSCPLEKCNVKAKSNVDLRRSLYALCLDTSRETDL
Summary of the method: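 Whole-cell patch clamp of IKur current in mouse L-929 cells transfected with human KV1.5 and stably expressing the channel.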

Oryctolagus cuniculus [36] = test: Antiatrial fibrillation activity in methoxamine-sensitised rabbit assessed as plasma concentration required to show increase in atrial effective refractory period at 0.17 mg/kg, iv measured 30 mins post infusion; type: functional, organism-based; summary of the method: as §3

Which results are given for `NS(=O)(=O)c1cncc(-c2nc(NCc3ccccn3)c3c(-c4ccccc4)cccc3n2)c1` [BMS-919373]?
Activity (Canis familiaris [1]): Active; Tmax [2]: 0.5 h; fraction unbound [3]: < 0.01; Vd [4]: 1.8 L/kg; Activity (Oryctolagus cuniculus [5]): 9.9%; Activity (Oryctolagus cuniculus [6]): Non-Toxic; Cmax [7]: 0.9 µM; bioavailability [8]: 54%; Tmax [9]: 2.6 h; Drug absorption (Rhesus monkey): Active; half-life [10]: 2 h; Activity (Oryctolagus cuniculus [11]): 11.4%; Cmax [12]: 7.8 µM; Activity (Oryctolagus cuniculus [13]): 16.2%; Tmax [14]: 4.9 h; solubility [15]: Soluble; bioavailability [16]: 100%; Activity (Canis familiaris [17]): Non-Toxic; pIC50 [18]: < 5.00; pIC50 [19]: < 5.00; Cmax [20]: 7.9 µM; half-life [21]: 51 h; bioavailability [22]: 35%; Activity (Oryctolagus cuniculus [23]): 21.6 - 22%; concentration (Plasma): 1.84 µM; Activity (Oryctolagus cuniculus [24]): 10.6%; Cp (Oryctolagus cuniculus [25]): 0.1 µM; bioavailability [26]: 100%; AUC [27]: 21 µM·h; half-life [28]: 4.6 h; bioavailability [29]: 100%; clearance [30]: 10.6 mL/min/kg; Activity (Oryctolagus cuniculus [31]): 11%; concentration at 0.5 h [32]: 3.3 µM; clearance [33]: 0.05 mL/min/kg; Activity (Oryctolagus cuniculus [34]): 10.8%; pIC50 [35]: 7.30 to 7.34; Cp (Oryctolagus cuniculus [36]): 0.09 µM
